ChEMBL document CHEMBL1122244, “Synthesis and monoamine oxidase inhibitory activities of alpha-allenic amines in vivo and in vitro. Different activities of two enantiomeric allenes” (J Med Chem, 1983)

Legend:
Mus musculus [1] = test: Lowest dose potentiating the awakening effect of phenethylamine (10 mg/kg, subcutaneous) in mice pretreated with reserpine; assay type: functional
In short: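 Mice were pretreated with reserpine 5 mg/kg sc 18 h beforehand. Test compound was given ip 1 h before PEA hydrochloride 10 mg/kg sc.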

Monoamine oxidase [2] = target: T1, Monoamine oxidase (Mus musculus, UniProt Q8BW75+Q64133); test: Inhibitory activity of Monoamine oxidase at mouse forebrain homogenate by displacing [14C]5-HT; assay type: tissue-based
T1 sequence (Q8BW75 whole entry): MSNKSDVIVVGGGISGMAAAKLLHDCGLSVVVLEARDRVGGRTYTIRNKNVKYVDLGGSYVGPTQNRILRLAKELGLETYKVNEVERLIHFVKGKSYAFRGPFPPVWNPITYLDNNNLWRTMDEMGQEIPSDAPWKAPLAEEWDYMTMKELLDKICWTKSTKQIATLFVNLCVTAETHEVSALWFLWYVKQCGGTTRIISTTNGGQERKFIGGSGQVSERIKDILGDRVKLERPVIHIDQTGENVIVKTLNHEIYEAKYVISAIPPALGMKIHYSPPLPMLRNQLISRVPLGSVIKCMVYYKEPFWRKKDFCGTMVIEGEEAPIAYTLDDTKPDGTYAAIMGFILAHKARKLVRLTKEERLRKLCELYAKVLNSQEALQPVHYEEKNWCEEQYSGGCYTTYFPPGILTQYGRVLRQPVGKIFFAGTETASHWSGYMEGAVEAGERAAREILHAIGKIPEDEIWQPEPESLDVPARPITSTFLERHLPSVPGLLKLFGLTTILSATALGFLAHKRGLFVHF
T1 sequence (Q64133 whole entry): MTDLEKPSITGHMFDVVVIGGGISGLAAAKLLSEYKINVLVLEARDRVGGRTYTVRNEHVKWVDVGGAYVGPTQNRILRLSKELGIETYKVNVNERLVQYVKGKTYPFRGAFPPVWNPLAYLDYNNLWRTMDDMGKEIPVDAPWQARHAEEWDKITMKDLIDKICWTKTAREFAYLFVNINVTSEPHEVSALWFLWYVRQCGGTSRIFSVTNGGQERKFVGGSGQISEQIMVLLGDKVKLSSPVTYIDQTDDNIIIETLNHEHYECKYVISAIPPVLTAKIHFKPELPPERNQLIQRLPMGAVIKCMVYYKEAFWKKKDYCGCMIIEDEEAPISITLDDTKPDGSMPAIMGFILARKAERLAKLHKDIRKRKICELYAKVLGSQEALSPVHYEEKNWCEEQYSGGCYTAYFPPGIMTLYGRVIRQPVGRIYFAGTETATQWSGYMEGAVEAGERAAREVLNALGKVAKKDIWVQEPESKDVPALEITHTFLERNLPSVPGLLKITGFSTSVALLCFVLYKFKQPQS
In short: (§1)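 Male NMRI mice (18–22 g) dosed ip (0.2 mL/20 g) and killed 1 h later, five per dose. Forebrain was homogenized in 10 vol ice-cold 0.1 M sodium phosphate, pH 7.4, and incubated 10 min at 37 °C with 10 μM [14C]PEA plus 10 μM [3H]5-HT. Acid metabolites were extracted into ethyl acetate and 3H/14C counted in separate channels.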

Monoamine oxidase [3] = target: T1, Monoamine oxidase; test: Inhibitory activity of Monoamine oxidase at mouse forebrain homogenate by displacing [14C]PEA; assay type: tissue-based; in short: as §1
Monoamine oxidase [4] = target: T2, Monoamine oxidase (Rattus norvegicus, UniProt P19643+P21396); test: In vitro inhibition of Monoamine oxidase at rat hyphalamic mitochondrial 5-HT by displacing 2.5 uM of [14C]5-HT.; assay type: protein assay
T2 sequence (P19643 whole entry): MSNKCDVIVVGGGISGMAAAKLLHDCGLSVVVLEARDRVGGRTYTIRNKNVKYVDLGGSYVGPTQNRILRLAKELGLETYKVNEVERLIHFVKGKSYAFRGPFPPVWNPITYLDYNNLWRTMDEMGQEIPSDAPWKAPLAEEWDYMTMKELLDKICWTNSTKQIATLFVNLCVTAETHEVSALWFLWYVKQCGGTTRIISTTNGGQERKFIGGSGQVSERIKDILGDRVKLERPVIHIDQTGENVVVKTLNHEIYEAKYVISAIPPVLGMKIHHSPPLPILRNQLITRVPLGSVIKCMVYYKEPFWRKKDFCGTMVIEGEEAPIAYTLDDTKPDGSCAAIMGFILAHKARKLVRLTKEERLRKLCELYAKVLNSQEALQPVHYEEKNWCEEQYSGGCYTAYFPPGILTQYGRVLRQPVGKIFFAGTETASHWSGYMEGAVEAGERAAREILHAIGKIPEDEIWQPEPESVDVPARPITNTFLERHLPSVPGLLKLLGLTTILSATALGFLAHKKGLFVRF
T2 sequence (P21396 whole entry): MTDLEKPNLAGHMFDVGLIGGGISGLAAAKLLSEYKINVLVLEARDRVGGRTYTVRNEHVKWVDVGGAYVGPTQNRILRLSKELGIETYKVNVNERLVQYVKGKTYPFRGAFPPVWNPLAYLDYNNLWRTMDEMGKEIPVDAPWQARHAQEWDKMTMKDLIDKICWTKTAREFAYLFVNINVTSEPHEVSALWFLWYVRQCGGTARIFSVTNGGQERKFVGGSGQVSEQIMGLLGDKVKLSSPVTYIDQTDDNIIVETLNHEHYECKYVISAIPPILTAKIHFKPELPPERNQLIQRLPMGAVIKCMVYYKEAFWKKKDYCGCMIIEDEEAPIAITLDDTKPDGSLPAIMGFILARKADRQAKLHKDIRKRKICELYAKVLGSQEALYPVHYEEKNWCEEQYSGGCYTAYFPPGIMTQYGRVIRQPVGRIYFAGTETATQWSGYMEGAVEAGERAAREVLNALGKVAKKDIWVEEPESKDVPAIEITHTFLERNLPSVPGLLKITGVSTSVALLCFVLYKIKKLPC

Monoamine oxidase [5] = target: T2, Monoamine oxidase; test: In vitro inhibition of Monoamine oxidase at rat hyphalamic mitochondrial PEA by displacing 2.5 uM of [14C]PEA.; assay type: protein assay
Mus musculus [6] = test: Compound was injected ip 1 hr prior to 90 mg/kg iv of […] evaluation of abduction in mice; assay type: functional
In short: (§2)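 Test compound given ip 1 h before iv dl-5-HTP, 90 mg/kg, in mice. The 5-HTP syndrome was scored per Ross et al. for head twitches, tremor and abduction. Values are ED50 in μmol/kg ip.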

Mus musculus [7] = test: Compound was injected ip 1 hr prior to 90 mg/kg iv of […] evaluation of head twitches in mice; assay type: functional; in short: as §2
Mus musculus [8] = test: Compound was injected ip 1 hr prior to 90 mg/kg iv of […] evaluation of tremor in mice; assay type: functional; in short: as §2
Monoamine oxidase [9] = target: T1, Monoamine oxidase; test: Inhibitory activity of Monoamine oxidase at mouse forebrain homogenate by displacing [14C]5-HT (serotonin); assay type: tissue-based; conditions: in the assay text read “[3H]5-HT” for “[14C]5-HT”; in short: as §1
Monoamine oxidase [10] = target: T1, Monoamine oxidase; test: Inhibitory activity of Monoamine oxidase at mouse forebrain homogenate by displacing [14C]PEA (phenethylamine); assay type: tissue-based; in short: as §1
Mus musculus [11] = test: Lowest dose potentiating the awakening effect of phenethylamine (10 mg/kg, subcutaneous) in mice pretreated with reserpine

SMILES	Potentiation (Mus musculus [1]) [µM/kg]	ED50 (Monoamine oxidase [2]) [µM/kg]	ED50 (Monoamine oxidase [3]) [µM/kg]	IC50 (Monoamine oxidase [4]) [µM]	IC50 (Monoamine oxidase [5]) [µM]	ED50 (Mus musculus [6]) [µmol/kg]	ED50 (Mus musculus [7]) [µmol/kg]	ED50 (Mus musculus [8]) [µmol/kg]	ED50 (Monoamine oxidase [9]) [µM/kg]	ED50 (Monoamine oxidase [10]) [µM/kg]	Potentiation (Mus musculus [11]) [µM/kg]
C=C=C(CN)Cc1ccc(Cl)cc1	35	18	7	0.26	0.04	–	–	–	–	–	–
C=C=C(CN)Cc1ccc(OC)cc1	36	39	16	0.7	0.58	–	–	–	–	–	–
C=C=C(CN)c1ccccc1	>79	> 39	8	7.2	0.24	–	–	–	–	–	–
C=C=C(CN)Cc1ccccc1	51	> 26	12	20	0.14	–	–	–	–	–	–
C#CCN(C)[C@H](C)Cc1ccccc1 [SELEGILINE]	5	> 89	2	–	–	–	–	–	–	–	–
C=C=CCN(C)C(C)Cc1ccccc1 (centres undefined)	34	> 69	52	0.8	4.7	–	–	–	–	–	–
C=C=CCNCc1ccccc1	26	> 51	6	1.8	0.15	–	–	–	–	–	–
C=C=C(CN)Cc1ccc(C)cc1	>38	> 38	23	1.1	0.36	–	–	–	–	–	–
CC=C=CCN(C)Cc1ccccc1	–	> 72	36	29	15	–	–	–	–	–	–
C=C=C(Cc1ccccc1)CN(C)C	> 72	> 72	54	25	> 100	–	–	–	–	–	–
C=C=CCN(C)C1CCc2ccccc21 (centres undefined)	9	35	1.7	1.8	0.36	–	–	–	–	–	–
CC=C=CCN(C)Cc1ccccc1.O=C(O)C(=O)O (stereo in doubt; (R)(-)2)	72	> 36	20	17	2.3	–	–	–	–	–	–
C=C=CCN(C)Cc1ccccc1	–	> 48	17	8.2	0.17	–	–	–	–	–	–
CC=C=CCN(C)Cc1ccccc1.O=C(O)C(=O)O (stereo in doubt; (S)(+)2)	>72	> 72	54	51	50	–	–	–	–	–	–
C=C=CCN(C)CCCOc1ccc(Cl)cc1Cl	60	6	33	0.004	4.6	5.4	1.7	5.1	–	–	–
C=C=CCN1CCc2ccccc2C1	>90	> 90	> 90	7	4.3	–	–	–	–	–	–
C=C=C(CNC)Cc1ccccc1	76	> 38	11	6.2	0.44	–	–	–	–	–	–
C#CCN(C)CCCOc1ccc(Cl)cc1Cl [CLORGILINE]	–	–	–	–	–	–	–	–	2.6	> 65	>65
C=C=CC(C)N(C)Cc1ccccc1 (centres undefined)	–	–	–	43	> 100	–	–	–	–	–	–
